Holding throughout (format): functional, cell-based
For one assay, the system named is A549. The experiment in a line: Growth inhibition of A549 (human lung carcinoma) cell line. In a few lines: (§1)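 Cells from ATCC, grown in RPMI 1640 with 10% fetal calf serum. Compounds dissolved in DMSO, diluted in Earle's balanced salt solution then medium, 2-fold serial dilutions, each in triplicate versus triplicate drug-free controls. 2.5 × 10^3 cells per well, 72 h at 37 °C, 5% CO2. MTT added for 90 min, DMSO solubilization, absorbance at 570 nm. IC50 = 50% absorbance reduction versus control, by linear regression of dose-response curves.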

For the next assay, the system named is HT-29. The experiment in a line: Growth inhibition of HT-29 (human colon adenocarcinoma) cell line. In a few lines:
as §1

The subject of another assay is P388. The experiment in a line: Growth inhibition of P388-D1 (murine leukemia) cell line. As to conditions: Mus musculus. In a few lines: as §1

In brackets after ≈: the same amount, converted by molar mass.

On to `COc1cc([C@@H]2c3cc4c(cc3[C@]3(CO)COC(=O)[C@H]23)OCO4)cc(OC)c1OC`, for which the IC50 came out at 1.2 µg/mL (≈ 2.9 µM) with A549, 1.2 µg/mL (≈ 2.9 µM) with HT-29 and 0.59 µg/mL (≈ 1.42 µM) in the assay on P388.
Turning to `COc1cc([C@@H]2c3cc4c(cc3[C@@H](O)[C@@]23CCOC3=O)OCO4)cc(OC)c1O`, the half-inhibitory concentration (IC50) in the assay on A549 was 48.2 µg/mL (≈ 120 µM); with HT-29, more than 50 µg/mL; with P388, 16.8 µg/mL (≈ 42 µM).
With `COc1cc([C@@H]2c3cc4c(cc3[C@H](O)[C@H]3COC(=O)[C@H]23)OCO4)cc(OC)c1OC` [PODOFILOX], the half-inhibitory concentration (IC50) in the assay with A549 worked out at 0.0043 µg/mL (≈ 0.0104 µM); in the assay on HT-29, 0.0043 µg/mL (≈ 0.0104 µM); with P388, 0.0013 µg/mL (≈ 0.00314 µM).
As to `COc1cc([C@H]2C[C@H](OC)c3cc4c(cc32)OCO4)cc(OC)c1O`, the results for the half-maximal inhibitory concentration (IC50) in the assay on A549, with HT-29 and with P388 were 46.9 µg/mL (≈ 136 µM), 41.5 µg/mL (≈ 121 µM) and 8.1 µg/mL (≈ 23.5 µM), respectively.
Take `COc1cccc2c1C(=O)c1c(O)c3c(c(O)c1C2=O)C[C@@](O)(C(=O)CO)C[C@@H]3O[C@H]1C[C@H](N)[C@H](O)[C@H](C)O1` [DOXORUBICIN]: the figures for the IC50 in the assay with A549, in the assay on HT-29 and in the assay with P388 were 0.053 µg/mL (≈ 0.0975 µM), 0.11 µg/mL (≈ 0.202 µM) and 0.017 µg/mL (≈ 0.0313 µM), respectively.
For `COC(=O)[C@@]12CCO[C@@H]1c1cc3c(cc1[C@H]2c1cc(OC)c(O)c(OC)c1)OCO3`, the results for the IC50 with A549, with HT-29 and in the assay on P388 were more than 50 µg/mL, more than 50 µg/mL and 43 µg/mL (≈ 104 µM), respectively.
`COc1cc([C@H]2C[C@H](OC(C)(C)C)c3cc4c(cc32)OCO4)cc(OC)c1O`: the figures for the IC50 with A549, in the assay with HT-29 and in the assay with P388 were 31.3 µg/mL (≈ 81 µM), 28.8 µg/mL (≈ 74.5 µM) and 7.1 µg/mL (≈ 18.4 µM), respectively.
Regarding `COc1cc([C@H]2C[C@H](O)c3cc4c(cc32)OCO4)cc(OC)c1O`, the IC50 in the assay on A549 was 9.9 µg/mL (≈ 30 µM); in the assay on HT-29, 12 µg/mL (≈ 36.3 µM); with P388, 4.2 µg/mL (≈ 12.7 µM).
For the molecule `COc1cc([C@H]2C[C@H](OC3CCCCC3)c3cc4c(cc32)OCO4)cc(OC)c1O`, the IC50 stood at 9.7 µg/mL (≈ 23.5 µM) with A549, 8.6 µg/mL (≈ 20.8 µM) in the assay with HT-29 and 6.6 µg/mL (≈ 16 µM) in the assay with P388.
As for `COc1cc(C2CC(=O)c3cc4c(cc32)OCO4)cc(OC)c1OC` (stereo not given), the IC50 is 2.9 µg/mL (≈ 8.47 µM) in the assay on A549, 2.9 µg/mL (≈ 8.47 µM) in the assay with HT-29 and 1.1 µg/mL (≈ 3.21 µM) in the assay with P388.
As for `COc1cc([C@H]2C[C@@H](OC)c3cc4c(cc32)OCO4)cc(OC)c1O`, the IC50 with A549 stood at 1.1 µg/mL (≈ 3.19 µM); with HT-29, 3.2 µg/mL (≈ 9.29 µM); in the assay with P388 it was 0.57 µg/mL (≈ 1.66 µM).
Regarding `COc1cc([C@H]2C[C@@H](O)c3cc4c(cc32)OCO4)cc(OC)c1OC`, the IC50 in the assay with A549 was 0.038 µg/mL (≈ 0.11 µM); in the assay with HT-29, 0.032 µg/mL (≈ 0.0929 µM); with P388 it was 0.014 µg/mL (≈ 0.0407 µM).
For `COc1cc(C2CC(=O)c3cc4c(cc32)OCO4)cc(OC)c1O` (stereo not given) the same measures were 19.4 µg/mL (≈ 59.1 µM), 19.2 µg/mL (≈ 58.5 µM) and 1.7 µg/mL (≈ 5.18 µM).
For `COc1cc([C@@H]2c3cc4c(cc3[C@H](O)[C@@]23CCOC3=O)OCO4)cc(OC)c1OC`, the IC50 in the assay with A549 came out at 5.1 µg/mL (≈ 12.3 µM); in the assay on HT-29, 5.3 µg/mL (≈ 12.8 µM); in the assay on P388, 2.5 µg/mL (≈ 6.03 µM).
Regarding `COc1cc([C@@H]2c3cc4c(cc3[C@@H](O[C@@H]3O[C@@H]5CO[C@@H](C)O[C@H]5[C@H](O)[C@H]3O)[C@H]3COC(=O)[C@H]23)OCO4)cc(OC)c1O` [ETOPOSIDE], the values for the IC50 in the assay with A549, in the assay with HT-29 and in the assay on P388 were 1.03 µg/mL (≈ 1.75 µM), 1.7 µg/mL (≈ 2.89 µM) and 0.063 µg/mL (≈ 0.107 µM), respectively.
Turning to `COC(=O)[C@@]12CCO[C@@H]1c1cc3c(cc1[C@H]2c1cc(OC)c(OC)c(OC)c1)OCO3`, the results for the IC50 in the assay on A549, in the assay with HT-29 and in the assay on P388 were 11.9 µg/mL (≈ 27.8 µM), 17.4 µg/mL (≈ 40.6 µM) and 5.7 µg/mL (≈ 13.3 µM), respectively.
Taken in the same sequence, the figures for `COc1cc([C@H]2C[C@@H](OC3CCCCC3)c3cc4c(cc32)OCO4)cc(OC)c1O` were 12 µg/mL (≈ 29.1 µM), 10.3 µg/mL (≈ 25 µM) and 7.9 µg/mL (≈ 19.2 µM).
In the case of `COc1cc([C@H]2C[C@@H](O)c3cc4c(cc32)OCO4)cc(OC)c1O`, the IC50 stood at 0.76 µg/mL (≈ 2.3 µM) in the assay on A549, 2.1 µg/mL (≈ 6.36 µM) with HT-29 and 0.53 µg/mL (≈ 1.6 µM) with P388.
`COc1cc([C@@H]2c3cc4c(cc3[C@H](O)[C@@]23CCOC3=O)OCO4)cc(OC)c1O`: the IC50 with A549, with HT-29 and in the assay on P388 was more than 50 µg/mL each time.
Consider `COc1cc([C@@H]2c3cc4c(cc3[C@]3(CO)COC(=O)[C@H]23)OCO4)cc(OC)c1O`, for which the IC50 with A549 amounted to 12.5 µg/mL (≈ 31.2 µM); in the assay on HT-29, 12.2 µg/mL (≈ 30.5 µM); in the assay on P388, 8 µg/mL (≈ 20 µM).
